6 molecules from ChEMBL document CHEMBL3352053, “New silibinin glyco-conjugates: synthesis and evaluation of antioxidant properties” (Bioorg Med Chem Lett, 2014) can be followed below.

A word on the IC50: it is the concentration needed to halve the response being measured.

Data set [1] in a line: Antioxidant activity assessed as DPPH radical scavenging activity after 10 mins. The data set is classed as physicochemical. In a few lines: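 Freshly prepared DPPH solution in test tubes; analogue solutions (1 mM–1 µM) added to a final volume of 2.25 mL. Absorbance read at 515 nm after 10 min. References prepared as 1 mM methanol stocks. IC50 calculated from at least three independent experiments.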
In general terms: Loss of DPPH colour is used to gauge radical scavenging.

Data set [2] in a line: Toxicity in human MKN28 cells assessed as cell viability at 10 to 200 uM after 48 hrs by MTT assay. The format is cell-based, MKN-28. The settings on record: read-out: Activity. In a few lines: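 MKN28 cells incubated under basal conditions with compounds (10–200 µM) for 1–48 h, with serum-free medium as control. Viability read by MTT assay. Mean ± SD from three separate experiments run in duplicate.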
Background: Formazan colour is commonly taken as a measure of viable cells.

Data set [3] in a line: Inhibition of xanthine oxidase in human MKN28 cells assessed as inhibition of xanthine oxidase-induced cell damage by measuring cell viability at 10 to 200 uM after 48 hrs by MTT assay. The format is cell-based. The settings on record: mkn-28, 48 h. In a few lines:
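MKN28 cells pre-incubated with compounds (10–200 µM) for 1–48 h, washed, then exposed for 2 h to xanthine (1 mM) plus xanthine oxidase to induce oxidative stress. Controls were serum-free medium alone, and serum-free medium followed by X–XO. Viability read by MTT assay. Mean ± SD from three separate experiments run in duplicate.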

As for `COc1cc([C@H]2Oc3cc([C@H]4Oc5cc(O)cc(O)c5C(=O)[C@@H]4O)ccc3O[C@H]2COP(=O)([O-])OC2O[C@H](CO)[C@H](O)[C@H](O)[C@H]2O)ccc1O.[Na+]` (stereo partly specified), in data set [1], the IC50 came to 233 µM. Also, the viability at 48 h, up to 200 µM in data set [2] came to 84.1%. Moreover, in data set [3], the Activity is recorded as 42.8%.

In the case of `COc1cc([C@H]2Oc3cc([C@H]4Oc5cc(O)cc(O)c5C(=O)[C@@H]4O)ccc3O[C@H]2COP(=O)([O-])OC2O[C@H](CO)[C@@H](O)[C@H](O)[C@@H]2O)ccc1O.[Na+]` (stereo partly specified), the IC50 in data set [1] was found to be 108 µM. Also, in data set [2], the viability at 48 h, up to 200 µM was 89.5%. Also, in data set [3], the Activity turned out to be 42.3%.

Consider `COc1cc([C@H]2Oc3cc([C@H]4Oc5cc(O)cc(O)c5C(=O)[C@@H]4O)ccc3O[C@H]2COP(=O)([O-])OC2O[C@H](CO)[C@@H](O)[C@H](O)[C@H]2O)ccc1O.[Na+]` (stereo partly specified), for which the half-maximal inhibitory concentration (IC50) in data set [1] was found to be 302 µM. The viability at 48 h, up to 200 µM in data set [2] is 89.2%. The Activity in data set [3] was found to be 42.7%.

`COc1cc(C2Oc3cc([C@H]4Oc5cc(O)cc(O)c5C(=O)[C@@H]4O)ccc3OC2CO)ccc1O` (stereo partly specified) [SILIBININ]: the IC50 in data set [1] worked out at 392 µM. Besides, the viability at 48 h, up to 200 µM in data set [2] was determined as 45.3%. Besides, the Activity in data set [3] was 42.4%.

As for `COc1cc([C@H]2Oc3cc([C@H]4Oc5cc(O)cc(O)c5C(=O)[C@@H]4O)ccc3O[C@H]2COP(=O)([O-])OC2O[C@H](CO)[C@H](OC3O[C@H](CO)[C@H](O)[C@H](O)[C@H]3O)[C@H](O)[C@H]2O)ccc1O.[Na+]` (stereo partly specified), the IC50 in data set [1] was 155 µM. Moreover, the viability at 48 h, up to 200 µM in data set [2] amounted to 91.8%. Besides, the Activity in data set [3] was found to be 48.4%.

In the case of `COc1cc([C@H]2Oc3cc(-c4oc5cc(O)cc(O)c5c(=O)c4O)ccc3O[C@@H]2CO)ccc1O`, in data set [1], the IC50 was 27 µM.
